Values after ≈ are worked out from the molar mass of the structure shown.
Columns and labels:
Format in all cases: functional
Staphylococcus aureus [1] = experiment: Antimicrobial activity against methicillin-susceptible Staphylococcus aureus 543 after 17 passages by multi-step resistance selection technique
How it was run: (§1)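 Multistep selection by daily serial passage of each strain in subinhibitory drug concentrations for the stated number of passages. Mutant MIC was then determined. Identity of mutants and parents was confirmed by pulsed-field gel electrophoresis.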

Staphylococcus aureus [2] = experiment: Antimicrobial activity against methicillin-resistant Staphylococcus aureus 547 after 14 passages by multi-step resistance selection technique; how it was run: as §1
Staphylococcus aureus [3] = experiment: Antimicrobial activity against panton-valentine leukocidin-positive community-acquired methicillin-resistant Staphylococcus aureus 490 after 17 passages by multi-step resistance selection technique
How it was run: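 Multistep selection: 10 S. aureus strains (8 MRSA incl. two VRSA, two VISA; 2 MSSA) serially passaged daily at subinhibitory concentrations of each antimicrobial; MICs of mutants retested and compared with parent; clone identity versus parent confirmed by pulsed-field gel electrophoresis at study end.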

Structure (SMILES) | MIC (Staphylococcus aureus [1]) [µg/mL] | MIC (Staphylococcus aureus [2]) [µg/mL] | MIC (Staphylococcus aureus [3]) [µg/mL]
CCCCCCCCCC(=O)N[C@@H](Cc1c[nH]c2ccccc12)C(=O)N[C@H](CC(N)=O)C(=O)N[C@@H](CC(=O)O)C(=O)N[C@@H]1C(=O)NCC(=O)N[C@@H](CCCN)C(=O)N[C@@H](CC(=O)O)C(=O)N[C@H](C)C(=O)N[C@@H](CC(=O)O)C(=O)NCC(=O)N[C@H](CO)C(=O)N[C@@H]([C@H](C)CC(=O)O)C(=O)N[C@@H](CC(=O)c2ccccc2N)C(=O)O[C@@H]1C | 8 (≈ 4.94 µM) |  | 
Cc1c(N)cccc1Cn1ccc(OCCc2cccs2)cc1=O [CG-400549] |  | 32 (≈ 94 µM) | 8 (≈ 23.5 µM)
